In data set [1] the test system is MCF7 (ATCC – HTB-22, breast carcinoma). Description: MTT cell viability assay, MCF7. It is filed as cell-based. As to conditions: for IC50: Homo sapiens, MCF7, read-out: IC50 MCF7; for higher potency compared to previously reported fused pyran derivative III: MCF7 IC50 versus III. (Tetrazolium assays rely on reduction of a dye to a coloured formazan, in cell work by metabolically active cells.)

Data set [2] has as its system A549 (ATCC – CCL-185, lung carcinoma). Briefly: MTT cell viability assay, A549. The format is cell-based. As to conditions: Homo sapiens, A549, read-out: IC50 A549.
For data set [3], the system named is HCT116 (ATCC – CCL-247, colon carcinoma). Briefly: MTT cell viability assay, HCT116. The format is cell-based. As to conditions: Homo sapiens, HCT-116, read-out: IC50 HCT116.
In the next data set the test system is MCF-7 cells. Description: Colony formation assay. It is filed as cell-based.
In another data set the test system is MCF7 spheroids. Briefly: Spheroid formation assay. It is filed as cell-based. To be noted: 72 hours of treatment. A digest of the protocol:
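Agar was liquefied in normal saline, sterilized and cast into 3D molds, which were rinsed with culture medium. MCF7 cells were seeded onto the molds and left 20 min to adhere, then medium with varied test-compound concentrations was added. Spheroid dimensions were tracked by live-cell imaging and compared with untreated controls.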

A further data set deals with MCF7 cells. Briefly: Cell cycle analysis. It is filed as cell-based. As to conditions: for S phase population / cells in G1 phase / cells in G2 (G2/M) phase: MCF7, 24 hours; for S phase population: compounds at IC50; for cells in G1 phase / cells in G2 (G2/M) phase / G1 phase population / G2 (G2/M) phase population: compounds at IC50, ETP 10 μM; for G1 phase population / G2 (G2/M) phase population: MCF7, 48 hours. The method in brief: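 MCF7 cells were treated with the test compounds for 24 and 48 h, with etoposide as the positive control and 0.1% DMSO as the vehicle. Cells were stained with propidium iodide and their G1, S and G2 distribution was read by flow cytometry. n = 3; two-way ANOVA with Tukey's test.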

The next data set concerns MCF7 cell line. Description: γH2AX labelling for DNA double-strand breaks. The format is cell-based. As to conditions: compounds at IC50, etoposide 10 μM. The method in brief:
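To detect DNA double-strand breaks, MCF7 cells were exposed to the test compounds for 24 and 48 h, with etoposide as the positive control and 0.1% DMSO as the vehicle. γH2AX labelling was quantified by flow cytometry. n = 3; two-way ANOVA with Tukey's test.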

The next data set deals with MCF7 breast cancer cells. Description: Apoptosis, annexin V staining and flow cytometry. The format is cell-based. The method in brief: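 MCF7 cells were exposed to the test compounds for 24 or 48 h, with etoposide (10 μM) as the positive control and 0.1% DMSO as the untreated control. Cells were stained with annexin V and analysed by flow cytometry into live, early apoptotic and late apoptotic fractions.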

Data set [4] relates to chorioallantoic membrane (CAM) blood vessel formation. Description: Ex ovo chorioallantoic membrane. To be noted: concentration-dependent, over time. It is filed as in vivo, chicken.
The subject of data set [5] is MRC5 (ATCC – CCL-171, human diploid fibroblast cell line).
The test system is the same in data set [6]. Description: cells. To be noted: MRC5, read-out: IC50 MRC5.
Setting [7] is: MCF7, 24 hours, compounds at IC50.
Where [8] appears, read: MCF7, 24 hours, compounds at IC50, etoposide 10 μM.
Where [9] appears, read: MCF7, 48 hours, compounds at IC50, etoposide 10 μM.

On to `Cc1nccn1-c1ccc(C2C(C#N)=C(N)OC3=C2C(=O)CC(C)(C)C3)cc1` (stereo not shown) [Compound 8a, 2-Amino-7,7-dimethyl-4-(4-(2-methyl-1H-imidazol-1-yl)phenyl)-5-oxo-5,6,7,8-tetrahydro-4H-chromene-3-carbonitrile], for which the IC50 in data set [1] is 8.24 ± 0.19 µM; in data set [2] it was 111 ± 4.91 µM; in data set [3], 143 ± 6.35 µM; in [6], over 200 µM. The “higher potency compared to previously reported fused pyran derivative III” value in data set [1] was 1.5 fold. The “percentage of colony formation” value is on record as 94.3 ± 4.04% in the data set on MCF-7 cells (MCF-7, compound at IC10); 74.3 ± 2.08% with MCF-7 cells (MCF-7, compound at IC50); 5.67 ± 4.04% in the data set on MCF-7 cells (MCF-7, compound at IC90). In the data set on MCF7 spheroids, the “spheroid size versus untreated control” value is reported as “pronounced reduction in size”. Further, the S phase population in the data set with MCF7 cells worked out at 21.11 ± 3.39%. The “cells in G1 phase” value with MCF7 cells is given as 37.08 ± 5.07%. Also, the “cells in G2 (G2/M) phase” value in the data set with MCF7 cells came to 30.63 ± 4.35%. Besides, the G1 phase population in the data set with MCF7 cells is recorded as 47.08 ± 0.6%. Further, the γH2AX levels was 2.89 ± 0.99 with MCF7 cell line (MCF7, 24 hours) and 20.3 ± 2.74 in the data set on MCF7 cell line (MCF7, 48 hours). Further, the live cells with MCF7 breast cancer cells (setting [7]) was found to be 86.4 ± 0.15%. Also, the early apoptotic cells in the data set on MCF7 breast cancer cells (setting [8]) is listed as 4.27 ± 0.20%; in the data set on MCF7 breast cancer cells (setting [9]), 5.89 ± 0.20%. Besides, the late apoptotic cells in the data set with MCF7 breast cancer cells (setting [8]) is 7.6 ± 0.01%; in the data set with MCF7 breast cancer cells (setting [9]), 6.17 ± 0.13%. Also, in data set [4], the “new blood vessel formation versus untreated controls” value was “significant reduction in new blood vessel formation”. For the same compound, the “toxicity to MRC5 (MCR5) cells” value in [5] is listed as “nontoxic”.

On to `Cc1cn(-c2ccc(C3C(C#N)=C(N)OC4=C3C(=O)CC(C)(C)C4)cc2)cn1` (stereo not shown) [Compound 8b, 2-Amino-7,7-dimethyl-4-(4-(4-methyl-1H-imidazol-1-yl)phenyl)-5-oxo-5,6,7,8-tetrahydro-4H-chromene-3-carbonitrile], for which the half-inhibitory concentration (IC50) in data set [1] is 4.22 ± 0.81 µM; in data set [2], 110 ± 4.94 µM; in data set [3] it was 129 ± 5.79 µM; in [6], over 200 µM. Besides, the “higher potency compared to previously reported fused pyran derivative III” value in data set [1] worked out at 3 fold. Also, the “percentage of colony formation” value in the data set on MCF-7 cells (MCF-7, compound at IC10) was 97.7 ± 1.53%; in the data set on MCF-7 cells (MCF-7, compound at IC50) it was 76 ± 2.65%; in the data set on MCF-7 cells (MCF-7, compound at IC90), 15 ± 5%. The “spheroid size versus untreated control” value in the data set with MCF7 spheroids is given as “marked reduction in size”. The compound further had a S phase population with MCF7 cells of 15.11 ± 2.59%. The “cells in G1 phase” value in the data set with MCF7 cells came out at 41.59 ± 7.44%. The “cells in G2 (G2/M) phase” value with MCF7 cells was determined as 30.79 ± 5.11%. In the data set on MCF7 cells, this compound returned a G1 phase population of 45.22 ± 0.82%. Also, the “G2 (G2/M) phase population” value in the data set with MCF7 cells worked out at 28.83 ± 0.52%. Besides, the γH2AX levels in the data set with MCF7 cell line (MCF7, 24 hours) is listed as 4.71 ± 0.75; in the data set with MCF7 cell line (MCF7, 48 hours), 21.62 ± 3.38. Besides, the live cells in the data set on MCF7 breast cancer cells (setting [7]) is 87.55 ± 0.08%; in the data set on MCF7 breast cancer cells (setting [9]), 84.45 ± 0.64%. Moreover, the early apoptotic cells came to 2.66 ± 0.12% in the data set on MCF7 breast cancer cells (setting [8]) and 5.27 ± 0.13% in the data set on MCF7 breast cancer cells (setting [9]). Moreover, the late apoptotic cells in the data set with MCF7 breast cancer cells (setting [8]) was found to be 7.87 ± 0.02%; in the data set with MCF7 breast cancer cells (setting [9]) it was 9.46 ± 0.22%. In the data set with MCF7 breast cancer cells (MCF7, 48 hours, compound at IC50), the debris/dead cells is listed as 0.82 ± 0.30%. Also, the “new blood vessel formation versus untreated controls” value in data set [4] was “significant reduction in new blood vessel formation”. Moreover, the “toxicity to MRC5 (MCR5) cells” value in [5] is “nontoxic”.

In the case of `COc1cc([C@@H]2c3cc4c(cc3[C@@H](O[C@@H]3O[C@@H]5CO[C@@H](C)O[C@H]5[C@H](O)[C@H]3O)[C@H]3COC(=O)[C@H]23)OCO4)cc(OC)c1O` [Etoposide, reference compound], in the data set on MCF7 cells, the “cells in G1 phase” value was 26.61 ± 0.54%, the “cells in G2 (G2/M) phase” value is given as 49.03 ± 0.99%, the G1 phase population is given as 18.3 ± 1.67% and the “G2 (G2/M) phase population” value was 59.36 ± 4.79%. The γH2AX levels with MCF7 cell line (MCF7, 24 hours) turned out to be 8.8 ± 0.62. Moreover, the γH2AX levels with MCF7 cell line (MCF7, 48 hours) is given as 39.44 ± 1.69. In the data set on MCF7 breast cancer cells (setting [8]), this compound yielded an early apoptotic cells of 6.42 ± 0.27% and a late apoptotic cells of 12.25 ± 0.08%. In the data set with MCF7 breast cancer cells (setting [9]), this compound had an early apoptotic cells of 3.28 ± 0.16%, a late apoptotic cells of 11.8 ± 0.29% and a live cells of 83.15 ± 0.50%.

What is called IC50 is the point on the concentration scale where inhibition reaches its midpoint.

(Values after publication PMC12135072 (RSC Medicinal Chemistry, 2025).)
